In ChEMBL document CHEMBL3808334, “Synthesis and in vitro evaluation of novel triazine analogues as anticancer agents and their interaction studies with bovine serum albumin” (Eur J Med Chem, 2016):

Assays:
Format in all cases: functional
[1] = Growth inhibition of human DU145 cells assessed as cell growth at 10^-4 M incubated for 48 hrs by sulforhodamine B assay; conditions: DU-145, 48 h, read-out: Activity
How it was run: (§1)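 Cells seeded at 5,000–40,000/well according to doubling time and preincubated 24 h at 37 °C, 5% CO2. Time-zero plates were TCA-fixed. DMSO concentrate was diluted in medium with 50 µg/ml gentamicin to give five concentrations (10-fold or ½ log steps), then exposed 48 h. Cells were TCA-fixed, stained with 0.4% SRB and read at 515 nm. Percent growth was taken against time-zero and control; GI50, TGI and LC50 derived.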

[2] = Growth inhibition of human HCT116 cells incubated for 48 hrs by sulforhodamine B assay; conditions: HCT-116, 48 h; how it was run: as §1
[3] = Growth inhibition of human SF268 cells incubated for 48 hrs by sulforhodamine B assay; conditions: SF-268, 48 h
How it was run: (§2)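 Cells were plated at 5,000–40,000 per well according to doubling time and preincubated 24 h at 37 °C in 5% CO2; time-zero plates were then TCA-fixed. Five concentrations (10-fold or ½-log dilutions, DMSO stock) were incubated 48 h. Cells were TCA-fixed, stained with 0.4% SRB and read at 515 nm. GI50 was taken where [(Ti−Tz)/(C−Tz)]×100 = 50.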

[4] = tested on: 786-0; test: Growth inhibition of human 786-0 cells incubated for 48 hrs by sulforhodamine B assay; conditions: 786-0, 48 h
How it was run: (§3)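 Five-dose assay: five concentrations from 10-fold or ½-log serial dilutions. Cells are plated at 5,000–40,000 per well according to doubling time, grown 24 h, then exposed 48 h at 37 °C, 5% CO₂. Fixed with cold 50% TCA (final addition) for 60 min at 4 °C and stained with 0.4% SRB in 1% acetic acid. Bound dye is solubilized in 10 mM Tris base and read at 515 nm. GI₅₀ is where [(Ti−Tz)/(C−Tz)]×100 = 50, with a time-zero plate as Tz.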

[5] = tested on: SN12C; test: Growth inhibition of human SN12C cells incubated for 48 hrs by sulforhodamine B assay; how it was run: as §2
[6] = tested on: MDA-MB-231; test: Growth inhibition of human MDA-MB-231 cells incubated for 48 hrs by sulforhodamine B assay; conditions: MDA-MB-231, 48 h; how it was run: as §2
[7] = tested on: SK-MEL-5; test: Growth inhibition of human SK-MEL-5 cells assessed as cell growth at 10^-8 M incubated for 48 hrs by sulforhodamine B assay; conditions: SK-MEL-5, 48 h, read-out: Activity
[8] = Growth inhibition of human COLO205 cells assessed as cell growth at 10^-7 M incubated for 48 hrs by sulforhodamine B assay; conditions: COLO 205, 48 h, read-out: Activity; how it was run: as §1
[9] = Growth inhibition of human BT549 cells assessed as cell growth at 10^-5 M incubated for 48 hrs by sulforhodamine B assay; conditions: BT-549, 48 h, read-out: Activity; how it was run: as §3
[10] = Growth inhibition of human HCT15 cells assessed as cell growth at 10^-4 M incubated for 48 hrs by sulforhodamine B assay; conditions: HCT-15, 48 h, read-out: Activity; how it was run: as §1
[11] = Growth inhibition of human SNB19 cells assessed as cell growth at 10^-4 M incubated for 48 hrs by sulforhodamine B assay; conditions: SNB-19, 48 h, read-out: Activity
[12] = Growth inhibition of human OVCAR3 cells assessed as cell growth at 10^-7 M incubated for 48 hrs by sulforhodamine B assay; conditions: OVCAR-3, 48 h, read-out: Activity
[13] = Growth inhibition of human DU145 cells assessed as cell growth at 10 uM incubated for 48 hrs by sulforhodamine B assay; conditions: DU-145, 48 h, read-out: Activity
How it was run: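 Primary screen at one dose (10 µM) across 60 human cancer cell lines. Readout was growth percent relative to untreated control and time-zero.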

[14] = tested on: MDA-MB-231; test: Growth inhibition of human MDA-MB-231 cells assessed as cell growth at 10 uM incubated for 48 hrs by sulforhodamine B assay; conditions: MDA-MB-231, 48 h, read-out: Activity
[15] = tested on: ACHN; test: Growth inhibition of human ACHN cells assessed as cell growth at 10^-7 M incubated for 48 hrs by sulforhodamine B assay; conditions: read-out: Activity; how it was run: as §3
[16] = tested on: HT-29; test: Growth inhibition of human HT-29 cells assessed as cell growth at 10^-6 M incubated for 48 hrs by sulforhodamine B assay; conditions: HT-29, 48 h, read-out: Activity
[17] = Growth inhibition of human HCT116 cells assessed as cell growth at 10^-8 M incubated for 48 hrs by sulforhodamine B assay; conditions: HCT-116, 48 h, read-out: Activity; how it was run: as §1
[18] = tested on: HT-29; test: Growth inhibition of human HT-29 cells assessed as cell growth at 10^-8 M incubated for 48 hrs by sulforhodamine B assay; conditions: HT-29, 48 h, read-out: Activity
[19] = Growth inhibition of human SW620 cells assessed as cell growth at 10^-8 M incubated for 48 hrs by sulforhodamine B assay; conditions: SW-620, 48 h, read-out: Activity
[20] = tested on: SN12C; test: Growth inhibition of human SN12C cells assessed as cell growth at 10^-6 M incubated for 48 hrs by sulforhodamine B assay; conditions: read-out: Activity
[21] = tested on: HT-29; test: Growth inhibition of human HT-29 cells assessed as cell growth at 10^-5 M incubated for 48 hrs by sulforhodamine B assay; conditions: HT-29, 48 h, read-out: Activity
[22] = Growth inhibition of human SF268 cells assessed as cell growth at 10^-5 M incubated for 48 hrs by sulforhodamine B assay; conditions: SF-268, 48 h, read-out: Activity
[23] = tested on: A549; test: Growth inhibition of human A549/ATCC cells assessed as cell growth at 10 uM incubated for 48 hrs by sulforhodamine B assay; conditions: A549, 48 h, read-out: Activity
How it was run: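 One-dose screen at 10 µM final. Cells are plated at 5,000–40,000 per well according to doubling time and preincubated 24 h at 37 °C, 5% CO₂. Compound (DMSO stock diluted in medium with 50 µg/ml gentamicin) is then added for 48 h. Growth percent is read by sulforhodamine B staining, absorbance at 515 nm.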

[24] = tested on: NCI-H522; test: Growth inhibition of human NCI-H522 cells assessed as cell growth at 10 uM incubated for 48 hrs by sulforhodamine B assay; conditions: NCI-H522, 48 h, read-out: Activity
[25] = read-out: LC50 (the source's name)
[26] = read-out: pLC50 (the source's name) (converted)

Structure (SMILES): c1ccc(-c2nc(Nc3ccc(-c4nc5ccccc5[nH]4)cc3)nc(N3CCOCC3)n2)cc1
- growth at 100 µM [1]: -100%
- GI50 ([2]; read-out: GI50): 394 nM
- CC50 [2, 25]: 7180 nM
- TGI ([2]; read-out: TGI): 1620 nM
- GI50 ([2]; read-out: pGI50 (converted)): 398 nM
- CC50 [2, 26]: 7240 nM
- TGI ([2]; read-out: pTGI (converted)): 1620 nM
- GI50 ([3]; read-out: GI50): 1640 nM
- CC50 [3, 25]: 6390 nM
- TGI ([3]; read-out: TGI): 3240 nM
- GI50 ([3]; read-out: pGI50 (converted)): 1620 nM
- CC50 [3, 26]: 6460 nM
- TGI ([3]; read-out: pTGI (converted)): 3240 nM
- GI50 ([4]; read-out: GI50): 257 nM
- CC50 [4, 25]: 4060 nM
- TGI ([4]; read-out: TGI): 1250 nM
- GI50 ([4]; read-out: pGI50 (converted)): 257 nM
- CC50 [4, 26]: 4070 nM
- TGI ([4]; read-out: pTGI (converted)): 1260 nM
- LC50 (50% lethal concentration) [5]: 8470 nM
- GI50 ([5]; read-out: GI50): 1740 nM
- TGI ([5]; read-out: TGI): 3830 nM
- GI50 ([5]; read-out: pGI50 (converted)): 1740 nM
- CC50 [5, 26]: 8510 nM
- TGI ([5]; read-out: pTGI (converted)): 3800 nM
- GI50 ([6]; read-out: GI50): 1290 nM
- CC50 [6, 25]: 9400 nM
- TGI ([6]; read-out: TGI): 3480 nM
- GI50 ([6]; read-out: pGI50 (converted)): 1290 nM
- CC50 [6, 26]: 9330 nM
- TGI ([6]; read-out: pTGI (converted)): 3470 nM
- growth at 0.01 µM [7]: 101%
- growth at 0.1 µM [8]: 91%
- growth at 10 µM [9]: -69%
- growth at 100 µM [10]: -49%
- growth at 100 µM [11]: -48%
- growth at 0.1 µM [12]: 98%
- growth at 10 µM [13]: -27.8%
- growth at 10 µM [14]: -63.3%
- growth at 0.1 µM [15]: 92%
- growth at 1 µM [16]: 36%
- growth at 0.01 µM [17]: 99%
- growth at 0.01 µM [18]: 105%
- growth at 0.01 µM [19]: 98%
- growth at 1 µM [20]: 85%
- growth at 10 µM [21]: -70%
- growth at 10 µM [22]: -83%
- growth at 10 µM [23]: -68.5%
- growth at 10 µM [24]: -68.2%

Structure (SMILES): Clc1ccc(-c2nc(Nc3ccc(-c4nc5ccccc5[nH]4)cc3)nc(N3CCOCC3)n2)cc1
- growth at 100 µM [1]: -63%
- GI50 ([2]; read-out: GI50): 177 nM
- TGI ([2]; read-out: TGI): 346 nM
- GI50 ([2]; read-out: pGI50 (converted)): 178 nM
- TGI ([2]; read-out: pTGI (converted)): 347 nM
- GI50 ([3]; read-out: GI50): 311 nM
- TGI ([3]; read-out: TGI): 1080 nM
- GI50 ([3]; read-out: pGI50 (converted)): 309 nM
- TGI ([3]; read-out: pTGI (converted)): 1070 nM
- GI50 ([4]; read-out: GI50): 177 nM
- TGI ([4]; read-out: TGI): 348 nM
- GI50 ([4]; read-out: pGI50 (converted)): 178 nM
- TGI ([4]; read-out: pTGI (converted)): 347 nM
- GI50 ([5]; read-out: GI50): 851 nM
- TGI ([5]; read-out: TGI): 2390 nM
- GI50 ([5]; read-out: pGI50 (converted)): 851 nM
- TGI ([5]; read-out: pTGI (converted)): 2400 nM
- GI50 ([6]; read-out: GI50): 193 nM
- TGI ([6]; read-out: TGI): 422 nM
- GI50 ([6]; read-out: pGI50 (converted)): 195 nM
- TGI ([6]; read-out: pTGI (converted)): 417 nM
- growth at 0.01 µM [7]: 100%
- growth at 0.1 µM [8]: 95%
- growth at 10 µM [9]: -66%
- growth at 100 µM [10]: -10%
- growth at 100 µM [11]: 1%
- growth at 0.1 µM [12]: 97%
- growth at 10 µM [13]: -94%
- growth at 10 µM [14]: -76.7%
- growth at 0.1 µM [15]: 99%
- growth at 1 µM [16]: -39%
- growth at 0.01 µM [17]: 99%
- growth at 0.01 µM [18]: 104%
- growth at 0.01 µM [19]: 94%
- growth at 1 µM [20]: 47%
- growth at 10 µM [21]: -74%
- growth at 10 µM [22]: -80%
- growth at 10 µM [23]: -75.2%
- growth at 10 µM [24]: -73.9%
